Results: ChEMBL document CHEMBL1133510, “Synthesis and evaluation of novel steroidal oxime inhibitors of P450 17 (17 alpha-hydroxylase/C17-20-lyase) and 5 alpha-reductase types 1 and 2” (J Med Chem, 2000)
Several values for one entry are separate records, joined by “and”; a condition that tells them apart may be missing. Equal entries are not always repeated.

Assays:
[1] = target: T1, Steroid 17-alpha-hydroxylase/17,20 lyase (Homo sapiens, UniProt P05093); test: Inhibition of Human P450 17 and NADPH-P450 reductase co-expressed in Escherichia coli with 25 uM progesterone
T1 sequence (P05093 whole entry): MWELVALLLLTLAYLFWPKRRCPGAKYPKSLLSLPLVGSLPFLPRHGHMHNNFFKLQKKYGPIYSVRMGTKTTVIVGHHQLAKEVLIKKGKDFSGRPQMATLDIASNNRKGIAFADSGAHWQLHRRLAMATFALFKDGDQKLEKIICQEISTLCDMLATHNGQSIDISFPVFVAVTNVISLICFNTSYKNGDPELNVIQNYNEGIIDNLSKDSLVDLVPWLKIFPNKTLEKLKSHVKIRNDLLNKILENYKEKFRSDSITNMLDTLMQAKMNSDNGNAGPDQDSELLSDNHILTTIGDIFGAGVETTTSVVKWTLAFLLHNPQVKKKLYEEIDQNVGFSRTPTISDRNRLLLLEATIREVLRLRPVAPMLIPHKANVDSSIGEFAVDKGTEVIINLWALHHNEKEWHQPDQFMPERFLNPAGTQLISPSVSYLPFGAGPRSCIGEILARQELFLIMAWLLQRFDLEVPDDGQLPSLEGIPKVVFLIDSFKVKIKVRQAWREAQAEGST

[2] = target: T1, Steroid 17-alpha-hydroxylase/17,20 lyase; test: Evaluated for the inhibitory activity towards Cytochrome P450 17 human enzyme using testicular microsome at 25 uM of substrate (progesterone); set-up: species or system Testis
[3] = target: T2, Steroid 17-alpha-hydroxylase/17,20 lyase (Rattus norvegicus, UniProt P11715); test: Evaluated for the inhibitory activity towards Cytochrome P450 17 rat enzyme using testicular microsome at 25 uM of substrate (progesterone); set-up: species or system Testis
T2 sequence (P11715 whole entry): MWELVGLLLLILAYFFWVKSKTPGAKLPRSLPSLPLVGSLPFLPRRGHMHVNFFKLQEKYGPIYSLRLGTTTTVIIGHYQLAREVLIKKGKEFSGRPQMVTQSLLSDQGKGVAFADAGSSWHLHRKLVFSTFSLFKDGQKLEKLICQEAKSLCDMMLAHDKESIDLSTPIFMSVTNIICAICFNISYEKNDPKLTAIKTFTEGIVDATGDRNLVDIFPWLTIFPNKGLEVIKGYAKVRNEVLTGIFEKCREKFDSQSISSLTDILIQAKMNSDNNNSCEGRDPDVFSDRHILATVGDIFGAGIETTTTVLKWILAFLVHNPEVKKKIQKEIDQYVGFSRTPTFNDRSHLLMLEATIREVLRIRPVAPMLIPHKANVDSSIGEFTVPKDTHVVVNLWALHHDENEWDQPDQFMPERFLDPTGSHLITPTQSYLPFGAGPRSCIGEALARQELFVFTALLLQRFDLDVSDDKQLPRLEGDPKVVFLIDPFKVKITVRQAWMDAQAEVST
Outline: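 Testicular microsomes (human for human enzyme, rat for rat enzyme) incubated with progesterone substrate at 25 µM; product measured by RP-HPLC with UV detection. IC50 = concentration giving 50% inhibition, mean of at least two experiments.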

[4] = target: T3, Thromboxane-A synthase (Homo sapiens) (UniProt P24557); test: Inhibition of thromboxane synthase P450 TXA2 at 50 uM
T3 sequence (whole entry): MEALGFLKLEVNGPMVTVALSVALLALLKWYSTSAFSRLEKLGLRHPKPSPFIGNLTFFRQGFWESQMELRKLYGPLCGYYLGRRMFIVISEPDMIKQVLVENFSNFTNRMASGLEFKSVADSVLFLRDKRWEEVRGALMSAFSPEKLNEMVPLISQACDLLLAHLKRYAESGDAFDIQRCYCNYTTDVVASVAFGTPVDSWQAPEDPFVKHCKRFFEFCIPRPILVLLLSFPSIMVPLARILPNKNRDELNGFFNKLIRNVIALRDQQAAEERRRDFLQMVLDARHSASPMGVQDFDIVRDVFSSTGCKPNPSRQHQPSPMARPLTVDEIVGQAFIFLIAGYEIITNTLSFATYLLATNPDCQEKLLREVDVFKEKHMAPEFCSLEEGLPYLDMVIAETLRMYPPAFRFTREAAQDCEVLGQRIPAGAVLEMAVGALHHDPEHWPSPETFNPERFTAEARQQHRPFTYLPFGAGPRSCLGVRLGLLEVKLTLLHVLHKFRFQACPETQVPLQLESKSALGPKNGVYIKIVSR
Outline: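 Thromboxane synthase activity measured in citrated human whole blood; inhibitor tested at 50 µM.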

[5] = target: T4, 3-oxo-5-alpha-steroid 4-dehydrogenase 1 (Homo sapiens, UniProt P18405); test: Evaluated for the inhibitory activity against human steroid 5-alpha-reductase type I in human DU-145 cell assay at 5 nM of androstenedione; format: cell-based
T4 sequence (P18405 whole entry): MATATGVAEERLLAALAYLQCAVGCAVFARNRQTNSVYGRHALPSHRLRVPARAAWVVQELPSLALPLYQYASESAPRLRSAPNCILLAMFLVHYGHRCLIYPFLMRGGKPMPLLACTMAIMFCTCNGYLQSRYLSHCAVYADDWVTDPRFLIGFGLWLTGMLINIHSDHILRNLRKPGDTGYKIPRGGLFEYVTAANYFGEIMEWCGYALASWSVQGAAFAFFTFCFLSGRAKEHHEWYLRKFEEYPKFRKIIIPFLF
Outline: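 Whole human DU-145 cells as source of type 1 enzyme, incubated with radiolabeled androstenedione at 5 nM; HPLC separation of product. IC50 = inhibitor concentration giving 50% inhibition; mean of at least two experiments.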

[6] = target: T5, 3-oxo-5-alpha-steroid 4-dehydrogenase 2 (Homo sapiens, UniProt P31213); test: Evaluated for the inhibitory activity against human steroid 5-alpha-reductase type 2 from human BPH tissue at 210 nM of testosterone
T5 sequence (P31213 whole entry): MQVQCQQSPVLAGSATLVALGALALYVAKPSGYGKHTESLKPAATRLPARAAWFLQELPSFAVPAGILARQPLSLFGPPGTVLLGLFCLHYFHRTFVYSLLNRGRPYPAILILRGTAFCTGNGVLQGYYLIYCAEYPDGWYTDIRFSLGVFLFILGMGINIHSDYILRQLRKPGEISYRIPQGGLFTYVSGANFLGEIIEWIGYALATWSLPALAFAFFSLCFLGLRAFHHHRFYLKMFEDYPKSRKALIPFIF
Outline: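 Enzyme from prostate homogenate of BPH patients, assayed at pH 5.5 with radiolabeled testosterone at 210 nM; product separated by HPLC. IC50 taken as inhibitor concentration giving 50% inhibition; mean of at least two experiments.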

[7] = target: T2, Steroid 17-alpha-hydroxylase/17,20 lyase; test: Inhibition of Cytochrome P450 17 from rat testicular microsome at 25 uM progesterone; No inhibition
[8] = target: T5, 3-oxo-5-alpha-steroid 4-dehydrogenase 2; test: Inhibition of Human steroid 5-alpha-reductase type II expressed in HEK293 cells; format: cell-based
Outline: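 Stably transfected HEK293 clones expressing full-length human type 1 or type 2 cDNA; 300 000 cells per well attached overnight at 37 °C. Fresh DMEM/10% FCS with 5 nM [3H]androstenedione and inhibitor added, final DMSO 1%. Incubated 30 min (type 1) or 13 min (type 2); supernatant ether-extracted and analysed by HPLC. Mean of at least three experiments.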

[9] = target: T1, Steroid 17-alpha-hydroxylase/17,20 lyase; test: Inhibition of Cytochrome P450 17 of human testicular microsome at 25 uM progesterone; No inhibition
[10] = target: T4, 3-oxo-5-alpha-steroid 4-dehydrogenase 1; test: Inhibition of Human steroid 5-alpha-reductase type I expressed in HEK293 cells; format: cell-based
Outline: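 Human 5α-reductase type 1 cDNA (plasmid pRcCMV-I) stably transfected into HEK293 cells, clones chosen under G418. 300 000 cells/well attached overnight at 37 °C, then fresh DMEM/10% FCS containing 5 nM [3H]androstenedione plus inhibitor (1% DMSO) for 30 min. Supernatant extracted with ether, product measured by HPLC. IC50 taken as mean of at least three experiments.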

Rattus norvegicus [11] = organism: Rattus norvegicus; test: Percent decrease in plasma testosterone after 2 hr; format: functional
Outline: (§1)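 Adult male Sprague-Dawley rats, 7–8 per group, each received one intraperitoneal dose of 0.019 mmol/kg in olive oil/benzyl alcohol (95:5). Blood was drawn by cardiac puncture under diethyl ether anaesthesia at 2 or 6 h. Plasma testosterone was measured by double-antibody [125I]RIA (detection limit 0.1 ng/mL) and compared with vehicle controls.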

Rattus norvegicus [12] = organism: Rattus norvegicus; test: Percent decrease in plasma testosterone after 6 hr; format: functional; outline: as §1
[13] = target: T3, Thromboxane-A synthase (Homo sapiens); details: 50 uM
[14] = target: T1, Steroid 17-alpha-hydroxylase/17,20 lyase; test: Inhibition of Cytochrome P450 17 of human testicular microsomes at 25 uM progesterone
Outline: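 Enzyme source was human testicular microsomes, with progesterone substrate at 25 µM and product determined by RP-HPLC with UV detection. IC50 is the inhibitor concentration giving 50% inhibition, reported as the mean of at least two experiments.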

[15] = target: T2, Steroid 17-alpha-hydroxylase/17,20 lyase; test: Inhibition of Cytochrome P450 17 from rat testicular microsome at 125 uM progesterone; No inhibition

Compound | IC50 [2] [nM] | IC50 [3] [µM] | IC50 [5] [nM] | IC50 [6] | also measured
C[C@]12CC[C@H](O)CC1=CC[C@H]1C3CC/C(=C/C=N\O)[C@@]3(C)CC[C@@H]12 (some centres not stated) | 77 | 0.52 |  |  | IC50 [1]: 230 nM; inhibition [4]: 35%
C/C(=N/O)C1=CCC2C3CCC4=CC(=O)CCC4(C)C3CCC12C (configuration not stated) | 100 | > 125 | > 10000 | > 10000 nM | 
C/C(CC1CCC2C3CC=C4CC(O)CCC4(C)C3CCC12C)=N\O (configuration not stated) | 1180 | 9.8 |  |  | 
CC12CCC(O)CC1=CCC1C2CCC2(C)/C(=C/C=N/O)CCC12 (configuration not stated) | > 2500 | > 125 |  |  | 
C/C(=N/O)C1CC=C2C3CC=C4CC(O)CCC4(C)C3CCC21C (configuration not stated) | > 2500 | > 125 |  |  | 
C/C(CC1CCC2C3CCC4=CC(=O)CCC4(C)C3CCC12C)=N\O (configuration not stated) | > 2500 | 3.6 | 900 | 470 nM | 
C/C(=N/O)[C@H]1CCC2C3CC(=O)C4=CC(=O)CCC4(C)C3CCC21C (some centres not stated) | > 2500 |  | > 10000 | 3200 nM | IC50 [7]: Not Active
C[C@]12CC[C@H](O)C=C1CC[C@H]1C3CC/C(=C/C=N\O)[C@@]3(C)CC[C@@H]12 (some centres not stated) | 180 | 0.14 |  | 430 nM | 
C/C(=N/O)C1=CCC2[C@@H]3CC=C4C[C@@H](O)CC[C@]4(C)[C@H]3CC[C@]12C (some centres not stated) | 170 | > 125 |  |  | IC50 [1]: 520 nM
C/C(CC1CCC2C3CC(=O)C4=CC(=O)CCC4(C)C3CCC12C)=N\O (configuration not stated) |  |  | 900 | 430 nM | IC50 [8]: 860 nM; IC50 [7]: Not Active; IC50 [9]: Not Active; IC50 [10]: 2900 nM
C/C(=N/O)[C@@]1(O)CCC2C3CC=C4CC(O)CCC4(C)C3CCC21C (some centres not stated) |  |  |  |  | IC50 [7]: Not Active; IC50 [9]: Not Active
CC12CCC(=O)C=C1CCC1C2CCC2(C)C(C/C=N/O)CCC12 (configuration not stated) |  | 0.3 | 1950 | 300 nM | IC50 [8]: 890 nM; IC50 [10]: 2440 nM
CC(=O)N1CCN(c2ccc(OCC3COC(Cn4ccnc4)(c4ccc(Cl)cc4Cl)O3)cc2)CC1 (configuration not stated) [KETOCONAZOLE] |  |  |  |  | Decrease (Rattus norvegicus [11]): 57%; Decrease (Rattus norvegicus [12]): 44%
O=C(O)c1ccc(OCCn2ccnc2)cc1 |  |  |  |  | IC50 [13]: 1.1 µM
C/C(=N/O)[C@H]1CC[C@H]2[C@@H]3CC=C4C[C@@H](O)CC[C@]4(C)[C@H]3CC[C@]12C |  |  |  |  | IC50 [14]: 1650 nM; IC50 [15]: Not Active
C/C(=N/O)[C@H]1CC=C2[C@@H]3CC=C4C[C@@H](O)CC[C@]4(C)[C@H]3CC[C@@]21C | 200 | 125 |  |  | IC50 [1]: 420 nM
C/C(=N/O)[C@H]1CCC2C3CCC4=CC(=O)CCC4(C)C3CCC21C (some centres not stated) | > 2500 | > 125 | 1630 | 580 nM and 1170 nM | IC50 [10]: 1770 nM
CC(C)(C)NC(=O)[C@H]1CC[C@H]2[C@@H]3CC[C@H]4NC(=O)C=C[C@]4(C)[C@H]3CC[C@]12C [FINASTERIDE] |  |  | 40 |  | IC50 [8]: 60 nM; IC50 [10]: 540 nM
